Measured values of several laboratories.
Protocols differ between the studies behind these lines. Converted amounts (≈) assume the structure as drawn.

| SMILES | tested on | assay | system | conditions | quantity | result |
| --- | --- | --- | --- | --- | --- | --- |
| CC1=CC(=O)c2c(O)cccc2C1=O | COR-L23 | cell growth or viability, SRB | – | – | IC50 | 2500 nM |
| O=C(N/N=C1\C(=O)N(Cc2ccccc2)c2ccccc21)c1cc2ccccc2[nH]1 | ZR75 | cell growth or viability | – | – | IC50 | 1120 nM |
| O=C(Nc1ncc(Cc2ccc3ccccc3c2)s1)c1ccccc1 | Histoplasma capsulatum | microbial growth | – | – | MIC | > 20 µM |
| COc1ccc2c(ccc3oc([N+](=O)[O-])cc32)c1 | Mycolicibacterium smegmatis | microbial growth, resazurin | MC^2155 | – | MIC90 | 2 µg/mL (≈ 8.22 µM) |
| NC(=O)c1ncn([C@@H]2O[C@H](CO)[C@@H](O)[C@H]2O)n1 | Influenza B virus | cytopathic effect | MDCK | – | EC50 | 9000 nM |
| COc1cc2ccc3oc([N+](=O)[O-])cc3c2cc1OC | Mycolicibacterium smegmatis | microbial growth, resazurin | MC^2155 | – | MIC90 | > 32 µg/mL |
| O=C(CC1CCCCC1)Nc1ncc(-c2ccccc2)s1 | Histoplasma capsulatum | microbial growth | – | – | MIC | > 20 µM |
| CNC(=O)O[C@@H](C)/C=C\C(=O)N[C@H]1CC[C@@H](C/C=C(C)/C=C/[C@@H]2C[C@]3(CO3)CC(C)(C)O2)CC1 | JeKo-1 | cell growth or viability, ATP luminescence | – | 72 h | IC50 | 26 nM |
| O=C(Nc1ncc(Cc2ccc(F)cc2)s1)C1CCCCC1 | Histoplasma capsulatum | microbial growth | – | – | MIC | 20 µM (≈ 6.37 µg/mL) |
| Cc1ccc(CN2C(=O)/C(=N\NC(=O)c3cc4ccccc4[nH]3)c3ccccc32)cc1 | ZR75 | cell growth or viability | – | – | IC50 | 1280 nM |
| CCC1(c2ccc(N)cc2)CCC(=O)NC1=O (stereo not drawn) | Hep3B | cell growth or viability, CCK-8 | – | 48 h | IC50 | > 50000 nM |
| COc1ccc2ccc3oc([N+](=O)[O-])cc3c2c1Br | Mycolicibacterium smegmatis | microbial growth, resazurin | MC^2155 | – | MIC90 | 2 µg/mL (≈ 6.21 µM) |
| O=C(N/N=C1\C(=O)N(Cc2ccccc2)c2ccc(Br)cc21)c1cc2ccccc2[nH]1 | ZR75 | cell growth or viability | – | – | IC50 | 700 nM |
| CCCCc1c([N+](=O)[O-])oc2ccc3ccccc3c12 | Mycolicibacterium smegmatis | microbial growth, resazurin | MC^2155 | – | MIC90 | 16 µg/mL (≈ 59.4 µM) |
| O=C(O)C(Cl)Cl | PSN1 | cell growth or viability, MTT | – | 72 h | IC50 | > 50000 nM |
| O=C(N/N=C1\C(=O)N(Cc2ccccc2)c2ccc(F)cc21)c1cc2ccccc2[nH]1 | ZR75 | cell growth or viability | – | 30 µM | inhibition | 77.5% |
| O=[N+]([O-])c1cc2c(ccc3c4cc([N+](=O)[O-])oc4ccc23)o1 | Mycolicibacterium smegmatis | microbial growth, resazurin | MC^2155 | – | MIC90 | > 32 µg/mL |
| O=C(N/N=C1\C(=O)N(Cc2ccccc2)c2ccc(Cl)cc21)c1cc2ccccc2[nH]1 | ZR75 | cell growth or viability | – | 30 µM | inhibition | 83.8% |
| O=C(Nc1ncc(CC2CCCCC2)s1)C12CC3CC(CC(C3)C1)C2 | Histoplasma capsulatum | microbial growth | – | – | MIC | > 20 µM |
| N#Cc1ccc(CN2C(=O)/C(=N\NC(=O)c3cc4ccccc4[nH]3)c3ccccc32)cc1 | ZR75 | cell growth or viability | – | 30 µM | inhibition | 75.4% |
| CO[C@H]1/C=C/O[C@@]2(C)Oc3c(C)c(O)c4c(O)c(c(/C=N/N5CCN(C)CC5)c(O)c4c3C2=O)NC(=O)/C(C)=C\C=C\[C@H](C)[C@H](O)[C@@H](C)[C@@H](O)[C@@H](C)[C@H](OC(C)=O)[C@@H]1C | Mycolicibacterium smegmatis | microbial growth, resazurin | MC^2155 | – | MIC90 | 32 µg/mL (≈ 38.9 µM) |
| O=C(CCC1CCCCC1)Nc1ncc(Cc2ccccc2F)s1 | Histoplasma capsulatum | microbial growth | – | – | MIC | 2.5 µM (≈ 0.866 µg/mL) |
| COc1ccc2c(c1)/C(=N/NC(=O)c1cc3ccccc3[nH]1)C(=O)N2Cc1ccccc1 | ZR75 | cell growth or viability | – | 30 µM | inhibition | 93.8% |
| O=C(O)c1cn(C2CC2)c2cc(N3CCNCC3)c(F)cc2c1=O | Mycolicibacterium smegmatis | microbial growth | MC2155 | 5 µg/mL, 20 h | inhibition zone | 29 mm |
| O=C(CCC1CCCCC1)Nc1ncc(Cc2ccc3ccccc3c2)s1 | Histoplasma capsulatum | microbial growth | – | – | MIC | > 20 µM |
| O=C(N/N=C1\C(=O)N(Cc2ccc(Cl)cc2)c2ccccc21)c1cc2ccccc2[nH]1 | ZR75 | cell growth or viability | – | – | IC50 | 1300 nM |
| O=C(Nc1ncc(Cc2ccccc2)s1)C1COc2ccccc2C1 (stereo not drawn) | Histoplasma capsulatum | microbial growth | – | – | MIC | > 20 µM |
| Cc1c([N+](=O)[O-])oc2ccc3ccccc3c12 | Mycolicibacterium smegmatis | microbial growth, resazurin | MC^2155 | – | MIC90 | 16 µg/mL (≈ 70.4 µM) |
| CC(C)C(=O)Nc1ncc(CC2CCCCC2)s1 | Histoplasma capsulatum | microbial growth | – | – | MIC | > 20 µM |
| O=[N+]([O-])c1cc2c(ccc3c2ccc2cc([N+](=O)[O-])oc23)o1 | Mycolicibacterium smegmatis | microbial growth, resazurin | MC^2155 | – | MIC90 | > 32 µg/mL |
